Reference: PubChem BioAssay AID651651 (Broad Institute, 2012)
Calls of active or inactive are those of the source.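 Rule for the calls: active = signal-lowering compounds whose fitted half-effect concentration is no more than twice the top tested dose; inconclusive = flat curve with 30 to 70% inhibition, or poor fit; inactive = the rest.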

Assay: quencher artefacts in RAD54 branch migration readout – biochemical, Cy5 label, cherry-picked samples, artefact control for RAD54 inhibitor project, dose response (AID 651651)
Outline: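 Test system: human RAD54 enzyme; Amount: 30 nM RAD54 in the enzyme mix; Medium: 25 mM Tris pH 7.5, 3 mM MgCl2, 2 mM ATP; Measured by: Cy5 fluorescence; Times: 60 min reaction at room temperature after substrate addition; Doses: pinned compound dose series, 10 mM stock solutions.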

Q: Which outcome does the source give for `COc1ccc(C#Cc2ccc([C@H]3[C@@H](CO)N4CCCCN(C(=O)Nc5cccc(F)c5)C[C@H]34)cc2)cc1` here?
A: inactive

Q: With `COc1ccc(S(=O)(=O)N(C)C[C@@H]2Oc3ccc(NC(=O)Nc4ccc5c(c4)OCO5)cc3C(=O)N([C@@H](C)CO)C[C@H]2C)cc1` as the compound, how does the outcome read?
A: inactive

Q: For `CN(C)c1ccc2c(c1)[C@@H]1C[C@@H](CC(=O)NCCN3CCCCC3)O[C@H](CO)[C@@H]1O2`, which outcome is on record?
A: inactive

Q: Which outcome does the source give for `COc1ccc(S(=O)(=O)N(C)C[C@@H]2Oc3ccc(NC(=O)Nc4ccc(C(F)(F)F)cc4)cc3C(=O)N([C@H](C)CO)C[C@H]2C)cc1` here?
A: inactive

Q: With `C[C@H]1CN([C@@H](C)CO)C(=O)Cc2cc(NC(=O)Nc3cccc4ccccc34)ccc2O[C@H]1CN(C)S(=O)(=O)c1ccc(F)cc1` as the compound, how does the outcome read?
A: inactive

Q: With `COc1ccc(CN(C)C[C@@H]2Oc3ccc(NC(=O)Nc4ccccc4)cc3C(=O)N([C@H](C)CO)C[C@H]2C)cc1` as the compound, how does the outcome read?
A: inactive

Q: Which outcome does the source give for `C[C@H]1CN([C@@H](C)CO)C(=O)c2cc(NS(=O)(=O)c3cccs3)ccc2O[C@@H]1CN(C)C(=O)Nc1cccc2ccccc12` here?
A: inactive

Q: Which outcome does the source give for `C[C@@H]1CN([C@@H](C)CO)C(=O)c2cc(C3=CCCC3)cnc2O[C@@H]1CN(C)C(=O)Nc1ccc(F)cc1` here?
A: inactive

Q: With `COc1ccccc1CNC(=O)C[C@@H]1C[C@@H]2c3cc(NC(=O)CN(C)C)ccc3O[C@@H]2[C@@H](CO)O1` as the compound, how does the outcome read?
A: inactive

Q: With `COc1ccc(S(=O)(=O)N(C)C[C@@H]2Oc3ccc(NC(=O)Nc4ccccc4)cc3CC(=O)N([C@@H](C)CO)C[C@@H]2C)cc1` as the compound, how does the outcome read?
A: inactive

Q: With `Cc1ccc(S(=O)(=O)N(C)C[C@@H]2Oc3ccc(NC(=O)NC4CCCCC4)cc3CC(=O)N([C@H](C)CO)C[C@@H]2C)cc1` as the compound, how does the outcome read?
A: inactive

Q: With `C[C@H]1CN([C@@H](C)CO)C(=O)Cc2cc(NC(=O)Nc3cccc4ccccc34)ccc2O[C@H]1CN(C)S(=O)(=O)c1ccc(Cl)cc1` as the compound, how does the outcome read?
A: inactive

Q: With `CO[C@@H]1CN(C)C(=O)c2cc(NC(C)=O)ccc2OC[C@H](C)N(Cc2ccccc2C(=O)O)C[C@@H]1C` as the compound, how does the outcome read?
A: inactive

Q: Which outcome does the source give for `CN(C)CC(=O)Nc1ccc2c(c1)[C@@H]1C[C@H](CC(=O)NC3CCCCC3)O[C@@H](CO)[C@@H]1O2` here?
A: inactive

Q: Which outcome does the source give for `COc1ccc(S(=O)(=O)N(C)C[C@@H]2Oc3ccc(NC(=O)NC(C)C)cc3CC(=O)N([C@@H](C)CO)C[C@@H]2C)cc1` here?
A: inactive

Q: Which outcome does the source give for `Cc1noc(C)c1NC(=O)Nc1ccc2c(c1)C(=O)N([C@H](C)CO)C[C@H](C)[C@H](CN(C)S(C)(=O)=O)OCCCC[C@H](C)O2` here?
A: inactive

Q: Which outcome does the source give for `COc1ccccc1CNC(=O)C[C@H]1C[C@@H]2c3cc(NC(=O)c4cccnc4)ccc3O[C@@H]2[C@H](CO)O1` here?
A: inactive

Q: Which outcome does the source give for `COc1ccc(CN(C)C[C@@H]2Oc3ccc(NC(=O)Nc4c(C)noc4C)cc3C(=O)N([C@H](C)CO)C[C@H]2C)cc1` here?
A: inactive

Q: With `Cc1noc(C)c1NC(=O)Nc1ccc2c(c1)C(=O)N([C@@H](C)CO)C[C@H](C)[C@@H](CN(C)S(C)(=O)=O)OCCCC[C@@H](C)O2` as the compound, how does the outcome read?
A: inactive

Q: Which outcome does the source give for `Cc1noc(C)c1NC(=O)N(C)C[C@H]1Oc2c(NC(=O)Nc3ccc(C(F)(F)F)cc3)cccc2C(=O)N([C@@H](C)CO)C[C@H]1C` here?
A: inactive

Q: For `Cc1ccc(S(=O)(=O)N(C)C[C@@H]2Oc3ccc(NC(=O)Nc4c(C)noc4C)cc3CC(=O)N([C@@H](C)CO)C[C@@H]2C)cc1`, which outcome is on record?
A: inactive

Q: Which outcome does the source give for `C[C@H]1CCCCO[C@@H](CN(C)C(=O)Nc2ccc3c(c2)OCO3)[C@@H](C)CN([C@@H](C)CO)C(=O)c2cc(NC(=O)Nc3ccc(C(F)(F)F)cc3)ccc2O1` here?
A: inactive

Q: Which outcome does the source give for `CS(=O)(=O)N1[C@@H]2Cn3c(ccc(C4=CCCCC4)c3=O)[C@H]1[C@@H](C(=O)N1CCOCC1)[C@@H]2CO` here?
A: inactive

Q: For `CN(C)c1ccc2c(c1)[C@@H]1C[C@@H](CC(=O)NCc3cc(F)ccc3F)O[C@H](CO)[C@@H]1O2`, which outcome is on record?
A: inactive

Q: For `COc1ccc(CN(C)C[C@@H]2Oc3ccc(NC(=O)Nc4ccc(F)cc4)cc3C(=O)N([C@@H](C)CO)C[C@H]2C)cc1`, which outcome is on record?
A: inactive

Q: Which outcome does the source give for `COc1ccc(CN(C)C[C@@H]2Oc3ccc(NC(=O)NC(C)C)cc3C(=O)N([C@H](C)CO)C[C@H]2C)cc1` here?
A: inactive

Q: With `O=C(NC1CCC1)[C@@H]1[C@@H](CO)[C@@H]2Cn3c(ccc(-c4ccc(F)cc4)c3=O)[C@@H]2N1Cc1ccccn1` as the compound, how does the outcome read?
A: inactive

Q: Which outcome does the source give for `COc1ccc(-c2ccc3c(c2)[C@H]2[C@H](CCN2C(=O)Cc2cccnc2)[C@H](CO)N3C)cc1` here?
A: inactive

Q: With `COc1ccc(CN(C)C[C@@H]2Oc3ccc(NC(=O)Nc4ccc(F)cc4)cc3C(=O)N([C@H](C)CO)C[C@H]2C)cc1` as the compound, how does the outcome read?
A: inactive
